Assay results published in ChEMBL document CHEMBL5303300, “EUbOPEN Chemogenomics Library - Multiplex” (2023).
“And” between values parts separate entries of the source, which are not always exact repeats. Identical values can stand only once.

Tested on: Fibroblast
Assay: Multiplex assay against human fibroblast
Format: toxicity, cell-based
Conditions: number of replicates 2
Method in brief: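 Live cells were stained at seeding with Hoechst33342, BioTracker Green Microtubule Cytoskeleton Dye, MitoTracker Red and Annexin V Alexa Fluor 680, then imaged on a CQ1 microscope at 37°C and 5% CO2 after compound addition. CellPathfinder machine-learning gating split cells into Hoechst high-intensity objects or normal cells. Normal cells were split into healthy, pyknosed or fragmented nuclei, and pyknosed cells into mitotic or apoptotic. Tubulin, mitochondrial-mass and membrane-permeability phenotypes are per cents of healthy-nucleus cells.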

[1] = 12 h, 1 µM, compound concentration 1 uM
[2] = 12 h, 10 µM, compound concentration 10 uM
[3] = 24 h, 1 µM, compound concentration 1 uM
[4] = 24 h, 10 µM, compound concentration 10 uM
[5] = 48 h, 1 µM, compound concentration 1 uM
[6] = 48 h, 10 µM, compound concentration 10 uM

## CC(C)NC(=O)[C@H]1CCC[C@H]1Nc1nc(Nc2ccc(C(=O)N(C)C3CCN(C)CC3)cc2)ncc1Cl
[1]
  Population Apoptotic (%): 45% and 33%
  Population Fragmented Nuclei (%): 7% and 8%
  Population Healthy Nuclei (%): 62% and 61%
  Population Hoechst High Intensity Objects (%): 0%
  Population Membrane Permeable-Phenotype (%): 8%
  Population Mitochondria Different-Phenotype (%): 0% and 2%
  Population Mitotic Cells (%): 54% and 66%
  Population Normal (%): 100%
  Population Pyknosed Nuclei (%): 30% and 29%
  Population Tubulin-Different-Phenotype (%): 20% and 12%
  Total Cell Count: 109 and 134
[2]
  Population Apoptotic (%): 62% and 51%
  Population Fragmented Nuclei (%): 19% and 12%
  Population Healthy Nuclei (%): 62% and 75%
  Population Hoechst High Intensity Objects (%): 0%
  Population Membrane Permeable-Phenotype (%): 0% and 4%
  Population Mitochondria Different-Phenotype (%): 3% and 6%
  Population Mitotic Cells (%): 37% and 48%
  Population Normal (%): 100%
  Population Pyknosed Nuclei (%): 18% and 12%
  Population Tubulin-Different-Phenotype (%): 51% and 44%
  Total Cell Count: 177 and 250
[3]
  Population Apoptotic (%): 48% and 58%
  Population Fragmented Nuclei (%): 8% and 10%
  Population Healthy Nuclei (%): 60% and 59%
  Population Hoechst High Intensity Objects (%): 0%
  Population Membrane Permeable-Phenotype (%): 14% and 7%
  Population Mitochondria Different-Phenotype (%): 0%
  Population Mitotic Cells (%): 51% and 41%
  Population Normal (%): 100%
  Population Pyknosed Nuclei (%): 30%
  Population Tubulin-Different-Phenotype (%): 16% and 13%
  Total Cell Count: 127 and 136
[4]
  Population Apoptotic (%): 65% and 66%
  Population Fragmented Nuclei (%): 16% and 13%
  Population Healthy Nuclei (%): 64% and 71%
  Population Hoechst High Intensity Objects (%): 0%
  Population Membrane Permeable-Phenotype (%): 2% and 0%
  Population Mitochondria Different-Phenotype (%): 9% and 6%
  Population Mitotic Cells (%): 34% and 33%
  Population Normal (%): 100%
  Population Pyknosed Nuclei (%): 18% and 15%
  Population Tubulin-Different-Phenotype (%): 40% and 28%
  Total Cell Count: 171 and 258
[5]
  Population Apoptotic (%): 67% and 75%
  Population Fragmented Nuclei (%): 14%
  Population Healthy Nuclei (%): 62% and 59%
  Population Hoechst High Intensity Objects (%): 0%
  Population Membrane Permeable-Phenotype (%): 8% and 4%
  Population Mitochondria Different-Phenotype (%): 0% and 1%
  Population Mitotic Cells (%): 32% and 24%
  Population Normal (%): 100%
  Population Pyknosed Nuclei (%): 22% and 26%
  Population Tubulin-Different-Phenotype (%): 15% and 11%
  Total Cell Count: 127 and 141
[6]
  Population Apoptotic (%): 78% and 82%
  Population Fragmented Nuclei (%): 17% and 12%
  Population Healthy Nuclei (%): 64% and 69%
  Population Hoechst High Intensity Objects (%): 0%
  Population Membrane Permeable-Phenotype (%): 4% and 5%
  Population Mitochondria Different-Phenotype (%): 6% and 2%
  Population Mitotic Cells (%): 21% and 17%
  Population Normal (%): 99% and 100%
  Population Pyknosed Nuclei (%): 17% and 18%
  Population Tubulin-Different-Phenotype (%): 36% and 18%
  Total Cell Count: 160 and 243

## O=C(Nc1ccnc(NC(=O)C2CC2)c1)c1c(Cl)cccc1Cl
[1]
  Population Apoptotic (%): 47% and 27%
  Population Fragmented Nuclei (%): 6% and 9%
  Population Healthy Nuclei (%): 65% and 67%
  Population Hoechst High Intensity Objects (%): 0%
  Population Membrane Permeable-Phenotype (%): 5% and 7%
  Population Mitochondria Different-Phenotype (%): 0%
  Population Mitotic Cells (%): 52% and 72%
  Population Normal (%): 100%
  Population Pyknosed Nuclei (%): 27% and 23%
  Population Tubulin-Different-Phenotype (%): 9% and 6%
  Total Cell Count: 145 and 189
[2]
  Population Apoptotic (%): 55% and 72%
  Population Fragmented Nuclei (%): 9% and 14%
  Population Healthy Nuclei (%): 78% and 77%
  Population Hoechst High Intensity Objects (%): 0%
  Population Membrane Permeable-Phenotype (%): 2%
  Population Mitochondria Different-Phenotype (%): 0%
  Population Mitotic Cells (%): 44% and 27%
  Population Normal (%): 100%
  Population Pyknosed Nuclei (%): 11% and 8%
  Population Tubulin-Different-Phenotype (%): 7% and 6%
  Total Cell Count: 244 and 215
[3]
  Population Apoptotic (%): 60% and 48%
  Population Fragmented Nuclei (%): 13% and 7%
  Population Healthy Nuclei (%): 60% and 70%
  Population Hoechst High Intensity Objects (%): 0%
  Population Membrane Permeable-Phenotype (%): 7%
  Population Mitochondria Different-Phenotype (%): 1% and 0%
  Population Mitotic Cells (%): 40% and 51%
  Population Normal (%): 100%
  Population Pyknosed Nuclei (%): 26% and 21%
  Population Tubulin-Different-Phenotype (%): 14% and 9%
  Total Cell Count: 150 and 188
[4]
  Population Apoptotic (%): 59% and 70%
  Population Fragmented Nuclei (%): 8% and 17%
  Population Healthy Nuclei (%): 82% and 74%
  Population Hoechst High Intensity Objects (%): 0%
  Population Membrane Permeable-Phenotype (%): 2% and 3%
  Population Mitochondria Different-Phenotype (%): 0%
  Population Mitotic Cells (%): 40% and 29%
  Population Normal (%): 99%
  Population Pyknosed Nuclei (%): 9% and 8%
  Population Tubulin-Different-Phenotype (%): 4% and 8%
  Total Cell Count: 232 and 213
[5]
  Population Apoptotic (%): 67% and 60%
  Population Fragmented Nuclei (%): 17% and 16%
  Population Healthy Nuclei (%): 53% and 65%
  Population Hoechst High Intensity Objects (%): 0%
  Population Membrane Permeable-Phenotype (%): 4% and 6%
  Population Mitochondria Different-Phenotype (%): 0%
  Population Mitotic Cells (%): 32% and 40%
  Population Normal (%): 99% and 100%
  Population Pyknosed Nuclei (%): 28% and 17%
  Total Cell Count: 170 and 199
[6]
  Population Apoptotic (%): 56% and 44%
  Population Fragmented Nuclei (%): 9% and 24%
  Population Healthy Nuclei (%): 81% and 71%
  Population Hoechst High Intensity Objects (%): 0%
  Population Membrane Permeable-Phenotype (%): 2% and 1%
  Population Mitochondria Different-Phenotype (%): 0%
  Population Mitotic Cells (%): 43% and 55%
  Population Normal (%): 100%
  Population Pyknosed Nuclei (%): 9% and 3%
  Population Tubulin-Different-Phenotype (%): 10% and 8%
  Total Cell Count: 239 and 229

## COc1ccc(F)c(F)c1C(=O)c1cnc(NC2CCN(S(C)(=O)=O)CC2)nc1N [RG-547]
[1]
  Population Apoptotic (%): 48% and 56%
  Population Fragmented Nuclei (%): 5% and 8%
  Population Healthy Nuclei (%): 78% and 70%
  Population Hoechst High Intensity Objects (%): 0%
  Population Membrane Permeable-Phenotype (%): 2% and 5%
  Population Mitochondria Different-Phenotype (%): 0%
  Population Mitotic Cells (%): 51% and 43%
  Population Normal (%): 100%
  Population Pyknosed Nuclei (%): 15% and 20%
  Population Tubulin-Different-Phenotype (%): 2% and 9%
  Total Cell Count: 173 and 188
[2]
  Population Apoptotic (%): 50% and 56%
  Population Fragmented Nuclei (%): 13% and 12%
  Population Healthy Nuclei (%): 73% and 72%
  Population Hoechst High Intensity Objects (%): 0%
  Population Membrane Permeable-Phenotype (%): 7% and 5%
  Population Mitochondria Different-Phenotype (%): 3% and 2%
  Population Mitotic Cells (%): 50% and 43%
  Population Normal (%): 99% and 100%
  Population Pyknosed Nuclei (%): 13% and 15%
  Population Tubulin-Different-Phenotype (%): 30% and 17%
  Total Cell Count: 192 and 209
[3]
  Population Apoptotic (%): 57% and 67%
  Population Fragmented Nuclei (%): 9% and 10%
  Population Healthy Nuclei (%): 77% and 69%
  Population Hoechst High Intensity Objects (%): 0%
  Population Membrane Permeable-Phenotype (%): 4% and 5%
  Population Mitochondria Different-Phenotype (%): 1% and 0%
  Population Mitotic Cells (%): 42% and 32%
  Population Normal (%): 100%
  Population Pyknosed Nuclei (%): 13% and 20%
  Population Tubulin-Different-Phenotype (%): 7%
  Total Cell Count: 196 and 184
[4]
  Population Apoptotic (%): 61% and 75%
  Population Fragmented Nuclei (%): 9% and 11%
  Population Healthy Nuclei (%): 72% and 74%
  Population Hoechst High Intensity Objects (%): 0%
  Population Membrane Permeable-Phenotype (%): 7% and 5%
  Population Mitochondria Different-Phenotype (%): 6% and 4%
  Population Mitotic Cells (%): 38% and 25%
  Population Normal (%): 100%
  Population Pyknosed Nuclei (%): 18% and 13%
  Population Tubulin-Different-Phenotype (%): 35% and 26%
  Total Cell Count: 194 and 201
[5]
  Population Apoptotic (%): 44% and 71%
  Population Fragmented Nuclei (%): 20% and 11%
  Population Healthy Nuclei (%): 44% and 70%
  Population Hoechst High Intensity Objects (%): 3% and 0%
  Population Mitochondria Different-Phenotype (%): 9% and 0%
  Population Mitotic Cells (%): 55% and 28%
  Population Normal (%): 96% and 100%
  Population Pyknosed Nuclei (%): 36% and 17%
[6]
  Population Apoptotic (%): 84% and 68%
  Population Fragmented Nuclei (%): 8% and 11%
  Population Healthy Nuclei (%): 62%
  Population Hoechst High Intensity Objects (%): 0%
  Population Membrane Permeable-Phenotype (%): 17% and 18%
  Population Mitochondria Different-Phenotype (%): 2% and 6%
  Population Mitotic Cells (%): 15% and 31%
  Population Normal (%): 100%
  Population Pyknosed Nuclei (%): 28% and 25%
  Population Tubulin-Different-Phenotype (%): 43% and 38%
  Total Cell Count: 179 and 184

## CC1=C(C)C(=O)C(C(CCCCCC(=O)O)c2ccccc2)=C(C)C1=O (stereo unspecified) [SERATRODAST]
[1]
  Population Apoptotic (%): 50% and 60%
  Population Fragmented Nuclei (%): 6% and 11%
  Population Healthy Nuclei (%): 57% and 79%
  Population Hoechst High Intensity Objects (%): 0%
  Population Membrane Permeable-Phenotype (%): 5% and 2%
  Population Mitochondria Different-Phenotype (%): 0% and 2%
  Population Mitotic Cells (%): 50% and 40%
  Population Normal (%): 99% and 100%
  Population Tubulin-Different-Phenotype (%): 5% and 3%
  Total Cell Count: 128 and 228
[2]
  Population Apoptotic (%): 35% and 25%
  Population Fragmented Nuclei (%): 12% and 18%
  Population Healthy Nuclei (%): 79% and 75%
  Population Hoechst High Intensity Objects (%): 0%
  Population Membrane Permeable-Phenotype (%): 6% and 5%
  Population Mitochondria Different-Phenotype (%): 1%
  Population Mitotic Cells (%): 64% and 75%
  Population Normal (%): 100%
  Population Pyknosed Nuclei (%): 8% and 6%
  Population Tubulin-Different-Phenotype (%): 15% and 8%
  Total Cell Count: 167 and 192
[3]
  Population Apoptotic (%): 67% and 52%
  Population Fragmented Nuclei (%): 3% and 13%
  Population Healthy Nuclei (%): 64% and 76%
  Population Hoechst High Intensity Objects (%): 0%
  Population Membrane Permeable-Phenotype (%): 7% and 2%
  Population Mitochondria Different-Phenotype (%): 1% and 0%
  Population Mitotic Cells (%): 32% and 47%
  Population Normal (%): 99% and 100%
  Population Tubulin-Different-Phenotype (%): 9% and 1%
  Total Cell Count: 128 and 230
[4]
  Population Fragmented Nuclei (%): 11% and 14%
  Population Healthy Nuclei (%): 81%
  Population Hoechst High Intensity Objects (%): 0%
  Population Membrane Permeable-Phenotype (%): 3%
  Population Mitochondria Different-Phenotype (%): 0% and 1%
  Population Mitotic Cells (%): 36% and 85%
  Population Normal (%): 100%
  Population Pyknosed Nuclei (%): 6% and 3%
  Population Tubulin-Different-Phenotype (%): 8% and 9%
  Total Cell Count: 171 and 193
[5]
  Population Apoptotic (%): 79% and 52%
  Population Fragmented Nuclei (%): 9% and 16%
  Population Healthy Nuclei (%): 65% and 75%
  Population Hoechst High Intensity Objects (%): 0%
  Population Membrane Permeable-Phenotype (%): 3% and 1%
  Population Mitochondria Different-Phenotype (%): 0%
  Population Mitotic Cells (%): 20% and 47%
  Population Normal (%): 99% and 100%
  Population Tubulin-Different-Phenotype (%): 3% and 2%
  Total Cell Count: 133 and 248
[6]
  Population Apoptotic (%): 40% and 36%
  Population Fragmented Nuclei (%): 15% and 21%
  Population Healthy Nuclei (%): 81% and 73%
  Population Hoechst High Intensity Objects (%): 0%
  Population Membrane Permeable-Phenotype (%): 2% and 1%
  Population Mitochondria Different-Phenotype (%): 0%
  Population Mitotic Cells (%): 60% and 63%
  Population Normal (%): 100%
  Population Pyknosed Nuclei (%): 2% and 5%
  Population Tubulin-Different-Phenotype (%): 6% and 5%
  Total Cell Count: 171 and 213
